Measurements reported in PMC4180220 (Drug metabolism letters, 2012).
Entries after “also recorded” stand apart in the source; their conditions may differ. Read-outs that look alike come from different tables or passages of the source.

Legend:
Type in all cases: biochemical
human P450 1A2 = target: T1, human P450 1A2 (Homo sapiens, UniProt P05177); assay: Methoxyresorufin O-demethylation
T1 sequence (P05177 1-516): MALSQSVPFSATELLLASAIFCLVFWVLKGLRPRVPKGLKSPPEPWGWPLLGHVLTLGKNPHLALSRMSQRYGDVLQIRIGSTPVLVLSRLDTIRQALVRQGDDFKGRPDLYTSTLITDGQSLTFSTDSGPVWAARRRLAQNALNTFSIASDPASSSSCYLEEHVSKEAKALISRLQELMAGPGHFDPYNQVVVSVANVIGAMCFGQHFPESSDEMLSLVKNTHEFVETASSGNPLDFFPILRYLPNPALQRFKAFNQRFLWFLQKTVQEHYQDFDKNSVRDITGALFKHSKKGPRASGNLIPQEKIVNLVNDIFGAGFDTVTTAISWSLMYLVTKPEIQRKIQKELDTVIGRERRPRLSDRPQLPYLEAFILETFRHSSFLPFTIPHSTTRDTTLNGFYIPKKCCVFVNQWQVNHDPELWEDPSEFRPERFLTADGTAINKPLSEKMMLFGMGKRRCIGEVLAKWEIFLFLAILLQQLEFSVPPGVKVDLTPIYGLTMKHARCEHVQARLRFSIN

P450 1A1 [1] = target: T2, P450 1A1 (Homo sapiens, UniProt P04798); assay: Ethoxyresorufin O-deethylation
T2 sequence (P04798 1-512): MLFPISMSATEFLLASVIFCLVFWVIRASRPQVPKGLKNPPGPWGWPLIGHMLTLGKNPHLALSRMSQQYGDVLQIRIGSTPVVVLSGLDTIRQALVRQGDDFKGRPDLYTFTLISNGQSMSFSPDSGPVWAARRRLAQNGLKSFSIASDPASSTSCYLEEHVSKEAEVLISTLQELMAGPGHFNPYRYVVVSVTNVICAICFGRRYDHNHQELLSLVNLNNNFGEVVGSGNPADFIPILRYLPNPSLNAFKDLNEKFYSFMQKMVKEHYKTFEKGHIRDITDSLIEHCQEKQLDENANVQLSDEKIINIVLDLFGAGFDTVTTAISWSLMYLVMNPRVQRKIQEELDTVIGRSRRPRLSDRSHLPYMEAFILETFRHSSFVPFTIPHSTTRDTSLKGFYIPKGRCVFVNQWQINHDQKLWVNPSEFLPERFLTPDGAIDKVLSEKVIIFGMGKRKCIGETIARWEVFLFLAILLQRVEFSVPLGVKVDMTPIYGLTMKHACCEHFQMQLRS

human P450 2A6 = target: T3, human P450 2A6 (Homo sapiens, UniProt P11509); assay: Coumarin 7-hydroxylation inhibition assay
T3 sequence (P11509 1-494): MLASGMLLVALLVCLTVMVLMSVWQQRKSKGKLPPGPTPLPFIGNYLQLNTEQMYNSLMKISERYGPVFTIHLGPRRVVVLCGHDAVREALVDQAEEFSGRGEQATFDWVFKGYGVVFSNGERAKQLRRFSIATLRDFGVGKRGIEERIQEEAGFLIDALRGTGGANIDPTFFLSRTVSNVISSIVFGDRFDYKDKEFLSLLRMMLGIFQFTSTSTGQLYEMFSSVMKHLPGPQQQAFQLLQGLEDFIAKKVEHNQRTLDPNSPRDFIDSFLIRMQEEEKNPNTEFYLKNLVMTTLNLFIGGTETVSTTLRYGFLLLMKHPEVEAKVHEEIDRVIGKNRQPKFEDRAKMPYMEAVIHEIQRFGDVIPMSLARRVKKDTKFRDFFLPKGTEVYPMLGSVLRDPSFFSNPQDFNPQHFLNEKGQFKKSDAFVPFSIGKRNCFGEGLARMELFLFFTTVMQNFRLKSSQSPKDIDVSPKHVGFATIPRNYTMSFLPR

rat P4502B1 = target: T4, rat P4502B1 (Rattus norvegicus, UniProt P00176); assay: Pentoxyresorufin O-depentylation
T4 sequence (P00176 1-491): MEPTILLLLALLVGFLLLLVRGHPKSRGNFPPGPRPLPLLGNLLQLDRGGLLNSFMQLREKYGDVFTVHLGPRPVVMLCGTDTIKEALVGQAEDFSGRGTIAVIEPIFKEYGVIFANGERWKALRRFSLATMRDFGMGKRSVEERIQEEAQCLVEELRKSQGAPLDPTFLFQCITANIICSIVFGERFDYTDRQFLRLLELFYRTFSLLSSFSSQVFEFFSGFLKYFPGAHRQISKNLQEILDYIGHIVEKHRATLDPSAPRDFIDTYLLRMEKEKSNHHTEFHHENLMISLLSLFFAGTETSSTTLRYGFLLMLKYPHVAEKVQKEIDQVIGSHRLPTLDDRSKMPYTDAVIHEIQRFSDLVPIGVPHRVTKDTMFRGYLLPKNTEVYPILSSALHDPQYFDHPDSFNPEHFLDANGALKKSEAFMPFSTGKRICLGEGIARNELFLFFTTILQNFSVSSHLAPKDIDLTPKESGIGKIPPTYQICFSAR
Outline: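 Rat P450 2B1 supersomes (5 nM final) and resorufin pentyl ether (5 μM final) in 0.1 M potassium phosphate pH 7.6 with MgCl2; test compound in DMSO. Started with NADPH regenerating system (NADP+, glucose-6-phosphate, G6P dehydrogenase), 37°C. Resorufin fluorescence (535/585 nm) progress curves fit second-order; linear coefficient taken as activity.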

P450 1A1 [2] = target: T2, P450 1A1; assay: Mechanism-based inhibition of P450 1A1; conditions: NADPH-dependency assay
Outline: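 Human P450 1A1 supersomes (5 nM final) pre-incubated 5 min at 37°C with the test compound at varied concentrations in 0.1 M potassium phosphate pH 7.6 with MgCl2, with or without NADPH regenerating system. Reaction started with resorufin ethyl ether (5 μM final) plus buffer or the regenerating system. Resorufin formation followed at 535 nm ex/585 nm em, 37°C; DMSO controls.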

[3] = compounds of this study, log conversion of the IC50
[4] = read-out: IC50 2A6, human P450 2A6 supersomes, coumarin 5 μM, Dixon plot

Row | Structure (SMILES) | Actual (EL) logIC50 (9-logIC50), P450 1A2 (human P450 1A2; [3]) | Actual (EL) logIC50 (9-logIC50), P450 1A1 (P450 1A1 [1]; [3]) | IC50 (human P450 2A6; [4]) | further results
1 | O=c1cc(-c2ccccc2O)oc2ccccc12 [2′-HF, reference compound] | 5.0273 | 4.7518 | > 50 µM | 
2 | C#CCOc1ccccc1-c1cc(=O)c2ccccc2o1 [2′-PF, 2′-flavone propargyl ether] | 5.8894 | 6.2518 | > 10 µM | Inhibition of P450 2B1 (in words) (rat P4502B1): inhibited
3 | O=c1cc(-c2cccc(O)c2)oc2ccccc12 [3′-HF, reference compound] | 5.0353 | 5.3010 | > 50 µM | 
4 | C#CCOc1cccc(-c2cc(=O)c3ccccc3o2)c1 [3′-PF, 3′-flavone propargyl ether] | 6.1739 | 7.6990 | > 10 µM | Mechanism-based inhibition of P450 1A1 (in words) (P450 1A1 [2]): ability to cause mechanism-based inhibition; also recorded: exhibited mechanism-based inhibition
5 | O=c1cc(-c2ccc(O)cc2)oc2ccccc12 [4′-HF, reference compound] | 5.1858 | 4.7378 | > 50 µM | 
6 | C#CCOc1ccc(-c2cc(=O)c3ccccc3o2)cc1 [4′-PF, 4′-flavone propargyl ether] | 5.8962 | 6.1871 | > 10 µM | 
7 | O=c1cc(-c2ccccc2)oc2cccc(O)c12 [Compound 5-HF, 5-hydroxy flavone, reference compound] |  |  |  | IC50 (rat P4502B1): > 50 µM; IC50 (human P450 2A6): > 50 µM
8 | C#CCOc1cccc2oc(-c3ccccc3)cc(=O)c12 [Compound 5-PF, 5-flavone propargyl ether] | 6.4202 | 5.7959 | > 10 µM | 
9 | O=c1cc(-c2ccccc2)oc2ccc(O)cc12 [Compound 6-HF, reference compound] | 5.1599 | 4.9080 | > 50 µM | 
10 | C#CCOc1ccc2oc(-c3ccccc3)cc(=O)c2c1 [Compound 6-PF, 6-flavone propargyl ether] |  | 6.4318 | > 10 µM | 
11 | C#CCOc1ccc2c(c1)C(=O)CC(c1ccccc1)O2 (centres unmarked) [Compound 6-PFN, 6-flavanone propargyl ether] |  |  |  | IC50 (human P450 1A2): > 10 µM; Inhibition of P450 1A2 (in words) (human P450 1A2): did not show inhibition; Actual (EL) logIC50 (9-logIC50), P450 1A1 (P450 1A1 [1]): 5.2388; IC50 (P450 1A1 [1]): 5.77 µM; Inhibition of P450 2B1 (in words) (rat P4502B1): inhibited; IC50 (human P450 2A6): > 10 µM
12 | O=c1cc(-c2ccccc2)oc2cc(O)ccc12 [Compound 7-HF, 7-hydroxy flavone, reference compound] |  |  |  | Mechanism-based inhibition of P450 1A1 (in words) (P450 1A1 [2]): exhibited mechanism-based inhibition; IC50 (human P450 1A2): 2.55 µM; IC50 (P450 1A1 [1]): 6.79 µM; IC50 (rat P4502B1): > 50 µM; IC50 (human P450 2A6): > 50 µM
13 | C#CCOc1ccc2c(=O)cc(-c3ccccc3)oc2c1 [Compound 7-PF, 7-flavone propargyl ether] |  |  | > 10 µM | 
14 | C#CCOc1ccc2c(c1)OC(c1ccccc1)CC2=O (centres unmarked) [Compound 7-PFN, 7-flavanone propargyl ether] |  |  |  | Actual (EL) logIC50 (9-logIC50), P450 1A2 (human P450 1A2): 6.0132; IC50 (human P450 1A2): 0.97 µM; Actual (EL) logIC50 (9-logIC50), P450 1A1 (P450 1A1 [1]): 5.2233; IC50 (P450 1A1 [1]): 5.98 µM; IC50 (human P450 2A6): > 10 µM
